Measured values as given in ChEMBL document CHEMBL3098105, “7,7'-Diazaindirubin--a small molecule inhibitor of casein kinase 2 in vitro and in cells” (Bioorg Med Chem, 2014).

Assays:
[1] = biological target: Serine/threonine-protein kinase TAO1 (Homo sapiens) (UniProt Q7L7X3); assay: Inhibition of human TAO1 assessed as residual activity at 1 uM relative to control
[2] = biological target: Platelet-derived growth factor receptor alpha (Homo sapiens) (UniProt P16234); assay: Inhibition of human PDGFRalpha assessed as residual activity at 1 uM relative to control
[3] = biological target: Serine/threonine-protein kinase PAK 4 (Homo sapiens) (UniProt O96013); assay: Inhibition of human PAK4 assessed as residual activity at 1 uM relative to control
[4] = biological target: Aurora kinase C (Homo sapiens) (UniProt Q9UQB9); assay: Inhibition of Aurora-C (unknown origin) assessed as residual activity at 1 uM relative to control
[5] = biological target: Phosphorylase b kinase gamma catalytic chain, liver/testis isoform (Homo sapiens) (UniProt P15735); assay: Inhibition of human PhKgamma2 assessed as residual activity at 1 uM relative to control
[6] = biological target: Casein kinase II (Homo sapiens) (UniProt P67870+P68400+P19784); assay: Inhibition of CK2 in human MCF7 cells assessed as time of delay for GSK3beta phosphorylation at Ser9 at 1 uM by Western blot analysis; assay type: cell-based
In short: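 MCF7 cells were grown at 37 °C and 5% CO2 in DMEM with 10% heat-inactivated FBS and penicillin/streptomycin. Cells were exposed to 1 µM for the indicated times, with DMSO as the untreated control. Extracts were made in urea lysis buffer, and 20–40 µg protein was run on 10% SDS–PAGE. Blots were probed with primary antibodies (1:1000, overnight, 4 °C) and read by ECL, with β-actin as loading control.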

[7] = biological target: Tyrosine-protein kinase HCK (Homo sapiens) (UniProt P08631); assay: Inhibition of human Hck assessed as residual activity at 1 uM relative to control
[8] = biological target: Ephrin type-A receptor 8 (Homo sapiens) (UniProt P29322); assay: Inhibition of human EphA8 assessed as residual activity at 1 uM relative to control
[9] = Antiproliferative activity against human HCC2998 cells after 3 days by sulforhodamine B assay; assay type: functional; conditions: HCC 2998, 72 h
In short: (§1)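 Tested in the NCI 60 cell line panel. GI50 is the concentration giving 50% inhibition of cell growth, and values are the mean of two series of tests.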

[10] = Antiproliferative activity against human HOP92 cells after 3 days by sulforhodamine B assay; assay type: functional; conditions: HOP-92, 72 h; in short: as §1
U-251 = assay: Antiproliferative activity against human U251 cells after 3 days by sulforhodamine B assay; assay type: functional; conditions: U-251, 72 h
[11] = biological target: T1, Muscle, skeletal receptor tyrosine-protein kinase (Homo sapiens) (UniProt O15146); assay: Inhibition of MUSK (unknown origin) assessed as residual activity at 10 uM relative to control
T1 sequence (whole entry): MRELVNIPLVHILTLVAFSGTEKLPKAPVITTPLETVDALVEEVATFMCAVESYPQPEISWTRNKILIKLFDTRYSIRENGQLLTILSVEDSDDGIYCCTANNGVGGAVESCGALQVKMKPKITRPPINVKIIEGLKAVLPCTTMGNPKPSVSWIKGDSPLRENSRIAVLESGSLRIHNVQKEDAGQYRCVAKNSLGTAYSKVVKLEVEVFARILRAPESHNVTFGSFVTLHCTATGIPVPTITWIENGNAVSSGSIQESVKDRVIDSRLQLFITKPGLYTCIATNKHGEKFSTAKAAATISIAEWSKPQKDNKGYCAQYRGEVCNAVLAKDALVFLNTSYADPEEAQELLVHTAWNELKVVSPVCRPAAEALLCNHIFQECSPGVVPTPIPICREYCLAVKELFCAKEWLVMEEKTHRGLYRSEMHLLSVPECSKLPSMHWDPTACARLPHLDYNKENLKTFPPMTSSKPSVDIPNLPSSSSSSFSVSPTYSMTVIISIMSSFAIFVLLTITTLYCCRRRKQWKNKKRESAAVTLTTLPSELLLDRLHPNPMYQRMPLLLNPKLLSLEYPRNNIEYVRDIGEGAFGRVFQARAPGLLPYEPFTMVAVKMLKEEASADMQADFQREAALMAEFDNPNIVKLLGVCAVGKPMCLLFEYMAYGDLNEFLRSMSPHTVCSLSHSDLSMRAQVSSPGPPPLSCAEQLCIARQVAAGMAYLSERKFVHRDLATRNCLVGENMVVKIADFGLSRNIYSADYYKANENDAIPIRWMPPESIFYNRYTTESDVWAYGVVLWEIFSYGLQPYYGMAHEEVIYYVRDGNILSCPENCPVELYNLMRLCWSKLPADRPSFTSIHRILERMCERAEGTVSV

[12] = biological target: Insulin receptor (Homo sapiens) (UniProt P06213); assay: Inhibition of human IR assessed as residual activity at 1 uM relative to control
[13] = biological target: Insulin-like growth factor 1 receptor (Homo sapiens) (UniProt P08069); assay: Inhibition of IGF1-R (unknown origin) assessed as residual activity at 10 uM relative to control
CCRF-CEM = assay: Antiproliferative activity against human CCRF-CEM cells after 3 days by sulforhodamine B assay; assay type: functional; conditions: 72 h; in short: as §1
[14] = biological target: Tyrosine-protein kinase TXK (Homo sapiens) (UniProt P42681); assay: Inhibition of human Txk assessed as residual activity at 1 uM relative to control
[15] = biological target: Fibroblast growth factor receptor 4 (Homo sapiens) (UniProt P22455); assay: Inhibition of human FGFR4 assessed as residual activity at 1 uM relative to control
[16] = biological target: Aurora kinase B (Homo sapiens) (UniProt Q96GD4); assay: Inhibition of Aurora-B (unknown origin) assessed as residual activity at 10 uM relative to control
[17] = biological target: CDK7/Cyclin H/MNAT1 (Homo sapiens) (UniProt P51946+P50613+P51948); assay: Inhibition of human CDK7/cyclinH/MAT1 assessed as residual activity at 1 uM relative to control; assay type: protein-complex assay
[18] = biological target: Mast/stem cell growth factor receptor Kit (Homo sapiens) (UniProt P10721); assay: Inhibition of human cKit assessed as residual activity at 1 uM relative to control
[19] = biological target: Serine/threonine-protein kinase STK11 (Homo sapiens) (UniProt Q15831); assay: Inhibition of human LKB1 assessed as residual activity at 1 uM relative to control
[20] = biological target: Proto-oncogene tyrosine-protein kinase receptor Ret (Homo sapiens) (UniProt P07949); assay: Inhibition of RET (unknown origin) assessed as residual activity at 1 uM relative to control
[21] = biological target: Mitogen-activated protein kinase 1 (Homo sapiens) (UniProt P28482); assay: Inhibition of human MAPK2 assessed as residual activity at 1 uM relative to control
[22] = biological target: Tyrosine-protein kinase Fgr (Homo sapiens) (UniProt P09769); assay: Inhibition of FGR (unknown origin) assessed as residual activity at 10 uM relative to control
[23] = biological target: Serine/threonine-protein kinase PLK1 (Homo sapiens) (UniProt P53350); assay: Inhibition of human Plk1 assessed as residual activity at 1 uM relative to control

Chain of Ephrin type-A receptor 8 (Homo sapiens) (P29322 whole entry): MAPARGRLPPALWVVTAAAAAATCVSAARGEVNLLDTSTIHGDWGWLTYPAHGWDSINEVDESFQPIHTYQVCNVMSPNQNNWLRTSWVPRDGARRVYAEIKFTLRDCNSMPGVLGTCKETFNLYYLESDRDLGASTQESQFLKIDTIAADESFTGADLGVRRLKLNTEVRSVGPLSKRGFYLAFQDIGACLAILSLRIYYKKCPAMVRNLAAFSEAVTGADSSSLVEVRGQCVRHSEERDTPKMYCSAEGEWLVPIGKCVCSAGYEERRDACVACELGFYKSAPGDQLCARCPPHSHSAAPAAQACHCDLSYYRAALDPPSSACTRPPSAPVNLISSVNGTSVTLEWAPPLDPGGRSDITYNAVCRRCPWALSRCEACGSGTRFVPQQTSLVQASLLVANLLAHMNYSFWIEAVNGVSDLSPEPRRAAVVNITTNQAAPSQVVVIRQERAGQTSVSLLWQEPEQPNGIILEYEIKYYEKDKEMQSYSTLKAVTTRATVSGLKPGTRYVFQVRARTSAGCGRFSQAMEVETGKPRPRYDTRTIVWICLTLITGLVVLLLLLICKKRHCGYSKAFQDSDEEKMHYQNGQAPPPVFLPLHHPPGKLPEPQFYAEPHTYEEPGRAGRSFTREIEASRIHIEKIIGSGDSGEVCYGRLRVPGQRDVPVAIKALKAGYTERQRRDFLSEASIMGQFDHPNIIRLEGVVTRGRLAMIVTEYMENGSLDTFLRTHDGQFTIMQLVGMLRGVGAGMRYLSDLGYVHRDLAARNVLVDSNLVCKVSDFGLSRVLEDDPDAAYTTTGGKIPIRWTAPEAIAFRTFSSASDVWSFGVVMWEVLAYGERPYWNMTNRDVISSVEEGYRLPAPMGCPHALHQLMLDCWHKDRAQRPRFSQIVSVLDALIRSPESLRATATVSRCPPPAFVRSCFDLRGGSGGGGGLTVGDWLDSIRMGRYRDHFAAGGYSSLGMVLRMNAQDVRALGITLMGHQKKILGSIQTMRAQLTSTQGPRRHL
Chain of Mitogen-activated protein kinase 1 (Homo sapiens) (P28482 whole entry): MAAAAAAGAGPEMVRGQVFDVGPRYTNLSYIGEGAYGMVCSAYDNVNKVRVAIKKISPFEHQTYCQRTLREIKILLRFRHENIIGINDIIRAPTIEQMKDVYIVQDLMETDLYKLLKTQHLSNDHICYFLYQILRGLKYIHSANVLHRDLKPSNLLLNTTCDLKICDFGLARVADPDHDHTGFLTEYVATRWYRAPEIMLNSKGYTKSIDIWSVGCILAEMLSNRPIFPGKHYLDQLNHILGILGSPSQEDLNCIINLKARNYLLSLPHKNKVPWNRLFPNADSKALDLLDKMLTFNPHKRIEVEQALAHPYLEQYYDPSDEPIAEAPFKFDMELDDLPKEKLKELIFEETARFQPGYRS
Chain of Tyrosine-protein kinase TXK (Homo sapiens) (P42681 whole entry): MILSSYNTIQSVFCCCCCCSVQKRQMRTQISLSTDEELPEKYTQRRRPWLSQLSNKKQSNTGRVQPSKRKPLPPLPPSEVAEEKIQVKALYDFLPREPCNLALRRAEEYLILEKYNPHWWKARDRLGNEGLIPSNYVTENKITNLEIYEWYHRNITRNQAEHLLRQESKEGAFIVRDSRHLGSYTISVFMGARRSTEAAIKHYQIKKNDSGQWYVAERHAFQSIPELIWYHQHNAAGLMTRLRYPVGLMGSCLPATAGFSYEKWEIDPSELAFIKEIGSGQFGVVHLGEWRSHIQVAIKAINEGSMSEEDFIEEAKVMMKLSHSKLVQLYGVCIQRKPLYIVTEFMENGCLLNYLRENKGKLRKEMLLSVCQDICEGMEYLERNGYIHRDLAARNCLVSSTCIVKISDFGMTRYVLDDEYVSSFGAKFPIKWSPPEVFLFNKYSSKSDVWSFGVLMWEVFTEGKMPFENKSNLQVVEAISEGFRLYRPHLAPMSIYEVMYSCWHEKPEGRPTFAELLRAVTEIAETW
Chain of Phosphorylase b kinase gamma catalytic chain, liver/testis isoform (Homo sapiens) (P15735 whole entry, canonical isoform): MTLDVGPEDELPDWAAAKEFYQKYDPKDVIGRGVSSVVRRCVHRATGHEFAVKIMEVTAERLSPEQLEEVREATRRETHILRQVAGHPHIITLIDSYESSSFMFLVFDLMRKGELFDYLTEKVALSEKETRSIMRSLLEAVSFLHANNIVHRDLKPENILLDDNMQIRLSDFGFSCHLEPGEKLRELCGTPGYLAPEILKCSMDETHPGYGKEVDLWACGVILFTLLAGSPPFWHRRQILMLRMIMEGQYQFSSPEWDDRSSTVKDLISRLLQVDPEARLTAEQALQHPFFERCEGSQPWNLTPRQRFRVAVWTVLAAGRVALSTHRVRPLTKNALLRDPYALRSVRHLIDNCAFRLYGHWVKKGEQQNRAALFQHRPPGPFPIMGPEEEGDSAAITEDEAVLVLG
Chain of Serine/threonine-protein kinase PAK 4 (Homo sapiens) (O96013 whole entry, looked up): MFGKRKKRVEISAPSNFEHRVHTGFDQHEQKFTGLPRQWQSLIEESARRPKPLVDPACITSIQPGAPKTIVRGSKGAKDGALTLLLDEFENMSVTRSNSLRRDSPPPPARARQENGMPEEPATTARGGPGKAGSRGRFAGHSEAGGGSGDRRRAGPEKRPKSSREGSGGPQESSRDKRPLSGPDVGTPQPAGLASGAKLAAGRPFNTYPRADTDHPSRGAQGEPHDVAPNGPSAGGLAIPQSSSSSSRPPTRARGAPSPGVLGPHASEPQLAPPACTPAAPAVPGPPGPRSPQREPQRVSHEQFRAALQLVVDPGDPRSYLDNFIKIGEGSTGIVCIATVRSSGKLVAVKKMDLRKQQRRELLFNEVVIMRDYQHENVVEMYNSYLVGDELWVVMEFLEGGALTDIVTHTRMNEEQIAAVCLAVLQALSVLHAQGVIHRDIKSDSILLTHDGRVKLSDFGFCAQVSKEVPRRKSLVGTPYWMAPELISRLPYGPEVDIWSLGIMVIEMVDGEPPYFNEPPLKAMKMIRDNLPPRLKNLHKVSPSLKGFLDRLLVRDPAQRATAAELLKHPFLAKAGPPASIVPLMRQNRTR
Chain of Serine/threonine-protein kinase STK11 (Homo sapiens) (Q15831 whole entry): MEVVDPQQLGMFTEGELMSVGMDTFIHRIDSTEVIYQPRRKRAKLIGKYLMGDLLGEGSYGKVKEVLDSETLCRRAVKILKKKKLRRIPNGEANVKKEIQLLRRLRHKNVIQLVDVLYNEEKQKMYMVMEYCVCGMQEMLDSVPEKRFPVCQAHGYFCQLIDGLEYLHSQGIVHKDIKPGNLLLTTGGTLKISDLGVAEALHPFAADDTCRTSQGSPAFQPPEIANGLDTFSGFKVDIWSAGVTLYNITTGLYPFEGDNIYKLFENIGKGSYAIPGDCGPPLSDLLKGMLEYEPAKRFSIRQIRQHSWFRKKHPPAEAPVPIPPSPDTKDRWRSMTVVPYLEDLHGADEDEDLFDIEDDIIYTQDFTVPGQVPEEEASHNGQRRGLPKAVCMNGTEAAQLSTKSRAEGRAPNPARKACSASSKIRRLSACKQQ
Chain of Aurora kinase B (Homo sapiens) (Q96GD4 whole entry): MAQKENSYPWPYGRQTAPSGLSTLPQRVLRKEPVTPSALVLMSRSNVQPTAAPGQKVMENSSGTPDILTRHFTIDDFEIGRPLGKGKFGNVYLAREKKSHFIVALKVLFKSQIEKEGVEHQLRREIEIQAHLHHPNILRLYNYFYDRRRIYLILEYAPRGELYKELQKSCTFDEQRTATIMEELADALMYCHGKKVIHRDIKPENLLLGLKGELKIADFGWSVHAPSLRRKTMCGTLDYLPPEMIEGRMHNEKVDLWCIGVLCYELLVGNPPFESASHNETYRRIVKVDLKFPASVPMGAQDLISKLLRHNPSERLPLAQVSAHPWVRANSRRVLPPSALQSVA
Chain of Aurora kinase C (Homo sapiens) (Q9UQB9 whole entry, canonical isoform): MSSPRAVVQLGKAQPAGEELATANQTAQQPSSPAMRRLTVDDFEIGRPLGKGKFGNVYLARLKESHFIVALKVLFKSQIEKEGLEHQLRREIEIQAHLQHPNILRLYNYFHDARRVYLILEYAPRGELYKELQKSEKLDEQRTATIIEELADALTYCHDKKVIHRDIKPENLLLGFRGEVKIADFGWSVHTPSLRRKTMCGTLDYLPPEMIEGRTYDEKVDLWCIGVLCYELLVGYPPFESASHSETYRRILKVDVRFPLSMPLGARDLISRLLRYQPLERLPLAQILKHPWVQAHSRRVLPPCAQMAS
Chain of Fibroblast growth factor receptor 4 (Homo sapiens) (P22455 22-802 limits assumed): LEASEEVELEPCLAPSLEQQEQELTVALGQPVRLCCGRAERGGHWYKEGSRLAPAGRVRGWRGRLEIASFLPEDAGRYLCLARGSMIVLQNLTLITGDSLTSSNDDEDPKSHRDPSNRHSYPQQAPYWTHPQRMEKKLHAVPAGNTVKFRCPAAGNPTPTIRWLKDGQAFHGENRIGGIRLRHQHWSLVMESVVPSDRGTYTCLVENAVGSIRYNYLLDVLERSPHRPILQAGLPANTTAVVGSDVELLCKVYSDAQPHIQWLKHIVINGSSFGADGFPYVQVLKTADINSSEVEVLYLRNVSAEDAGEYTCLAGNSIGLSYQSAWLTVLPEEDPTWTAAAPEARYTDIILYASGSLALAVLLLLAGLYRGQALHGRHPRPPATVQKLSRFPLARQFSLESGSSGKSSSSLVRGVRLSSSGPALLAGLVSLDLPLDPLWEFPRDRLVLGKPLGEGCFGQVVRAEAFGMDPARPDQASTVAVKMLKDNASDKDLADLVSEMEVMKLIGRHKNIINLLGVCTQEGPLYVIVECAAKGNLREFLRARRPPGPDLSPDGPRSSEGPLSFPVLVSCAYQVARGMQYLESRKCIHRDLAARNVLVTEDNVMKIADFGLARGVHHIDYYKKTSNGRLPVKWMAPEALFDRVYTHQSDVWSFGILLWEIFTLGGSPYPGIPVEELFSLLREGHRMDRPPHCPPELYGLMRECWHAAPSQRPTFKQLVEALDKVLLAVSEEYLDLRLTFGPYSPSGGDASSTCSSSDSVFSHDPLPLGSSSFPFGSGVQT

SMILES: O=C1Nc2ncccc2/C1=C1/Nc2ncccc2C1=O
- Activity [1]: 98%
- Activity [2]: 96%
- Activity [3]: 108%
- Activity [4]: 89%
- Activity [5]: 104%
- TIME [6]: 0.5 h
- Activity [7]: 100%
- Activity [8]: 114%
- GI50 [9]: 0.502 µM
- GI50 [10]: 3.04 µM
- GI50 (U-251): 1.1 µM
- Activity [11]: 98%
- Activity [12]: 98%
- Activity [13]: 94%
- GI50 (CCRF-CEM): 2.74 µM
- Activity [14]: 126%
- Activity [15]: 108%
- Activity [16]: 88%
- Activity [17]: 76%
- Activity [18]: 83%
- Activity [19]: 104%
- Activity [20]: 97%
- Activity [21]: 104%
- Activity [22]: 93%
- Activity [23]: 101%
